Measured values as given in ChEMBL document CHEMBL4334441, “Exploitation of Antibiotic Resistance as a Novel Drug Target: Development of a β-Lactamase-Activated Antibacterial Prodrug” (J Med Chem, 2019).
Converted amounts (≈) assume the structure as drawn. The source made the active and inactive calls. The calls are words filed in the database; no cut-off is given here.

Experiments:
[1] = Prodrug activation in Escherichia coli CFT073 harboring CTX-M-1 assessed as bacterial CTX-M-1-mediated compound hydrolysis incubated for 1 hr by 1H-NMR analysis; details: bacteria
Summary of the method: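 Whole-cell hydrolysis used E. coli CFT073 carrying pSU18 encoding CTX-M-1. The read-out was percentage of compound hydrolysed after 60 min.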

[2] = Prodrug activation in Escherichia coli DH5[alpha] expressing beta-lactamase CTX-M-1 assessed as bacterial CTX-M-1-mediated compound hydrolysis at 100 uM incubated for 60 mins by 1H-NMR spectra analysis; details: bacteria
[3] = system: Escherichia coli; experiment: Growth inhibition of Escherichia coli DH5[alpha] expressing ESBL TEM-116 incubated for 18 hrs by broth microdilution method; format: functional
[4] = system: Escherichia coli; experiment: Growth inhibition of Escherichia coli CFT073 harboring pSU18 and CTX-M-1 incubated for 18 hrs by broth microdilution method; details: CFT073, 18 h
[5] = Drug metabolism in TEM-116-deficient Escherichia coli DH5[alpha] assessed as compound hydrolysis at 100 uM incubated for 90 mins by 1H-NMR spectra analysis; format: ADME; details: TEM-116-deficient Escherichia coli DH5alpha cells, read-out: Drug degradation
[6] = Drug metabolism in CTX-M-1-deficient Escherichia coli DH5[alpha] assessed as compound hydrolysis at 100 uM incubated for 60 mins by 1H-NMR spectra analysis; format: ADME; details: CTX-M-1-deficient Escherichia coli DH5alpha cells, read-out: Drug metabolism
[7] = Prodrug activation in Escherichia coli DH5[alpha] expressing TEM-116 assessed as bacterial TEM-116 mediated compound hydrolysis at 100 uM incubated for 90 mins by 1H-NMR spectra analysis; details: bacteria, 1.5 h
[8] = system: Escherichia coli; experiment: Growth inhibition of ciprofloxacin-susceptible Escherichia coli DH5[alpha] incubated for 18 hrs by broth microdilution method; format: organism-based; details: in vivo
Summary of the method: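 MIC determination against E. coli DH5α, either lacking β-lactamase or expressing the ESBL TEM-116. The MIC is the minimal concentration that inhibits bacterial growth.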

[9] = system: Escherichia coli; experiment: Growth inhibition of ciprofloxacin-susceptible Escherichia coli CFT073 harboring pSU18 incubated for 18 hrs by broth microdilution method; format: organism-based; details: in vivo
Summary of the method: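 MIC determination in E. coli CFT073, either wild type or carrying pSU18 (empty pEMP, or encoding CTX-M, NDM-1 or KPC). Dose–response growth curves were run, and each point is the mean ± SEM of n = 3. The MIC is the minimal concentration that inhibits bacterial growth.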

[10] = Selectivity ratio of MIC for ciprofloxacin-susceptible Escherichia coli CFT073 harboring pSU18 to MIC for ciprofloxacin-susceptible Escherichia coli DH5[alpha]; format: ADME
[11] = system: Enterococcus faecalis; experiment: Effect on growth of Enterococcus faecalis ATCC 29212 incubated for 18 hrs by broth microdilution method; format: organism-based; details: in vivo
[12] = system: Enterococcus faecalis; experiment: Effect on growth of Enterococcus faecalis GW01 incubated for 18 hrs by broth microdilution method; format: organism-based; details: in vivo
[13] = target: DNA gyrase (Escherichia coli) (UniProt P0AES6+P0AES4); details: 1 uM
[14] = Prodrug activation in Escherichia coli DH5[alpha] expressing TEM-116 assessed as bacterial TEM-116 mediated compound hydrolysis at 50 uM incubated for 60 mins by 1H-NMR spectra analysis; details: bacteria

Row | inhibition [13] | Structure (SMILES) | Drug metabolism [1] | Drug metabolism [2] | MIC [3] | MIC [4] | metabolised at 1.5 h, 100 µM [5] | metabolised at 1 h, 100 µM [6] | Drug metabolism [7] | MIC [8] | MIC [9] | Selectivity ratio [10] | Activity [11] | Activity [12] | Drug metabolism [14]
1 |  | CC(=O)OCC1=C(C(=O)O)N2C(=O)[C@@H](NC(=O)Cc3ccc(-c4ccccc4)cc3)[C@H]2SC1 | 4% | 100% | > 800 µM | > 400 µM | 14% | 0% | 69% | > 800 µM | > 400 µM | <= 2 |  |  | 
2 |  | CC(=O)OCC1=C(C(=O)O)N2C(=O)[C@@H](NC(=O)Cc3ccc(Oc4ccccc4)cc3)[C@H]2SC1 | 4% | 94% | > 800 µM | > 400 µM | 13% | 0% | 54% | > 800 µM | > 400 µM | <= 2 |  |  | 
3 |  | CCCC(=O)N[C@@H]1C(=O)N2C(C(=O)O)=C(COC(C)=O)CS[C@H]12 | 25% |  | 400 µM (≈ 137 µg/mL) | > 400 µM |  |  |  | 100 µM (≈ 34.2 µg/mL) | 200 µM (≈ 68.5 µg/mL) | <= 2 |  |  | 
4 |  | COc1ccc(C(=O)N[C@@H]2C(=O)N3C(C(=O)O)=C(COC(C)=O)CS[C@H]23)cc1 | 3% |  | > 800 µM | > 400 µM |  |  |  | > 800 µM | > 400 µM | <= 2 |  |  | 
5 |  | CC(=O)OCC1=C(C(=O)O)N2C(=O)[C@@H](NC(=O)Cc3ccc(F)cc3)[C@H]2SC1 | 18% |  | 200 µM (≈ 81.7 µg/mL) | > 400 µM |  |  |  | 100 µM (≈ 40.8 µg/mL) | 100 µM (≈ 40.8 µg/mL) | <= 2 |  |  | 
6 |  | CC(=O)OCC1=C(C(=O)O)N2C(=O)[C@@H](NC(=O)C3CCCCC3)[C@H]2SC1 |  |  | > 400 µM |  |  |  |  | > 400 µM |  |  |  |  | 
7 |  | CC(=O)OCC1=C(C(=O)O)N2C(=O)[C@@H](NC(=O)[C@H](C)c3ccccc3)[C@H]2SC1 |  |  | > 800 µM | > 400 µM |  |  |  | 400 µM (≈ 162 µg/mL) | > 400 µM | <= 2 |  |  | 
8 | Active | O=C(O)c1cn(C2CC2)c2cc(N3CCNCC3)c(F)cc2c1=O [CIPROFLOXACIN] |  |  |  |  |  |  |  |  |  |  | Toxic | Toxic | 
9 |  | CC(=O)OCC1=C(C(=O)O)N2C(=O)[C@@H](NC(=O)Cc3ccccc3)[C@H]2SC1 [CEFALORAM] | 17% |  | 100 µM (≈ 39 µg/mL) | > 400 µM |  |  |  | 50 µM (≈ 19.5 µg/mL) | 50 µM (≈ 19.5 µg/mL) | <= 2 |  |  | 
10 |  | CC(=O)OCC1=C(C(=O)O)N2C(=O)[C@@H](NC(=O)Cc3cc(Br)cs3)[C@H]2SC1 |  |  | 200 µM (≈ 95.1 µg/mL) | > 400 µM |  |  |  | 50 µM (≈ 23.8 µg/mL) | 50 µM (≈ 23.8 µg/mL) | <= 2 |  |  | 
11 |  | CC(=O)OCC1=C(C(=O)O)N2C(=O)[C@@H](NC(=O)Cc3cccs3)[C@H]2SC1 [CEPHALOTHIN] | 68% | 100% | 100 µM (≈ 39.6 µg/mL) | > 400 µM |  | 0% |  | 12.5 µM (≈ 4.96 µg/mL) | 25 µM (≈ 9.91 µg/mL) | <= 2 |  |  | 61%
12 |  | CC(=O)OCC1=C(C(=O)O)N2C(=O)[C@@H](NC(=O)c3ccc(C)cc3)[C@H]2SC1 | 3% |  | > 400 µM | > 400 µM |  |  |  | > 400 µM | > 400 µM | <= 2 |  |  | 
13 |  | CC(=O)OCC1=C(C(=O)O)N2C(=O)[C@@H](NC(=O)Cc3ccc(Br)cc3)[C@H]2SC1 | 9% |  | 800 µM (≈ 375 µg/mL) | > 400 µM |  |  |  | 200 µM (≈ 93.9 µg/mL) | 100 µM (≈ 46.9 µg/mL) | <= 2 |  |  | 
14 |  | CC(=O)OCC1=C(C(=O)O)N2C(=O)[C@@H](NC(=O)Cc3ccsc3)[C@H]2SC1 | 32% |  | 200 µM (≈ 79.3 µg/mL) | > 400 µM |  |  |  | 50 µM (≈ 19.8 µg/mL) | 50 µM (≈ 19.8 µg/mL) | <= 2 |  |  | 
15 |  | CC(=O)OCC1=C(C(=O)O)N2C(=O)[C@@H](NC(=O)Cc3ccc(Cl)cc3)[C@H]2SC1 | 14% |  | 400 µM (≈ 170 µg/mL) | > 400 µM |  |  |  | 100 µM (≈ 42.5 µg/mL) | 100 µM (≈ 42.5 µg/mL) | <= 2 |  |  | 
16 |  | CC(=O)OCC1=C(C(=O)O)N2C(=O)[C@@H](NC(=O)c3ccco3)[C@H]2SC1 | 64% |  | > 400 µM | > 400 µM |  |  |  | > 400 µM | > 400 µM | <= 2 |  |  | 
17 |  | CC(=O)OCC1=C(C(=O)O)N2C(=O)[C@@H](NC(=O)Cc3ccc(C)cc3)[C@H]2SC1 | 7% |  | 400 µM (≈ 162 µg/mL) | > 400 µM |  |  |  | 100 µM (≈ 40.4 µg/mL) | 100 µM (≈ 40.4 µg/mL) | <= 2 |  |  | 
18 |  | CC(=O)N[C@@H]1C(=O)N2C(C(=O)O)=C(COC(C)=O)CS[C@H]12 | 67% |  |  | > 400 µM |  |  |  | 200 µM (≈ 62.9 µg/mL) | 400 µM (≈ 126 µg/mL) | <= 2 |  |  | 
19 |  | CC(=O)OCC1=C(C(=O)O)N2C(=O)[C@@H](NC(=O)c3ccccc3)[C@H]2SC1 | 26% |  | > 400 µM | > 400 µM |  |  |  | > 400 µM | > 400 µM | <= 2 |  |  | 
20 |  | CCCCCC(=O)N[C@@H]1C(=O)N2C(C(=O)O)=C(COC(C)=O)CS[C@H]12 | 7% |  | > 800 µM | > 400 µM |  |  |  | 200 µM (≈ 74.1 µg/mL) | 100 µM (≈ 37 µg/mL) | <= 2 |  |  | 
21 |  | CC(=O)OCC1=C(C(=O)O)N2C(=O)[C@@H](NC(=O)c3ccc([N+](=O)[O-])cc3)[C@H]2SC1 |  |  | > 400 µM |  |  |  |  | > 400 µM |  |  |  |  | 
22 |  | CC(=O)OCC1=C(C(=O)O)N2C(=O)[C@@H](NC(=O)Cc3cccc(C)c3)[C@H]2SC1 | 16% |  | 400 µM (≈ 162 µg/mL) | > 400 µM |  |  |  | 200 µM (≈ 80.9 µg/mL) | 200 µM (≈ 80.9 µg/mL) | <= 2 |  |  | 
23 |  | CC(=O)OCC1=C(C(=O)O)N2C(=O)[C@@H](NC(=O)Cc3cccc(Oc4ccccc4)c3)[C@H]2SC1 |  |  | > 800 µM | > 400 µM |  |  |  | > 800 µM | >= 400 uM | <= 2 |  |  | 
